Experimental data gathered from unrelated publications.
Protocols differ between the studies behind these lines.
MAP2K5: Dual specificity mitogen-activated protein kinase kinase 5 (MAP2K5, Homo sapiens, UniProt Q13163)

| Compound | target | read-out | mode | method | concentration | quantity | result |
| --- | --- | --- | --- | --- | --- | --- | --- |
| CCN(CC)CCCC[C@H](NC(=O)[C@H](CC(C)C)NC(=O)[C@H](C)NC(=O)[C@H](Cc1ccccc1)NC(=O)c1ccc(C(C)(C)C)cc1)C(=O)N[C@@H](CO)C(=O)OC | Melanocortin receptor 4 (MC4R, Homo sapiens, UniProt P32245) | ligand displacement | – | radioligand | 10 µM | remaining binding | 84% |
| Cc1nn(C)cc1-c1nc2c(N3CCN(Cc4ccc(Cl)cc4)CC3)c(Cl)cnc2[nH]1 | MAP2K5 | binding | – | competition with immobilised ligand | 1 µM | remaining binding | 58% |
| C#Cc1n[nH]c2c(-c3cn(C(C)c4ccccn4)c(=O)[nH]c3=O)cc(F)cc12 (centres unmarked) | Fibroblast growth factor receptor 1 (FGFR1, Homo sapiens, UniProt P11362) | enzyme activity | inhibitor | – | 1 µM | inhibition | 3.8% |
| CN1CC[C@@]2(C)c3cc(OC(=O)Nc4ccccc4)ccc3N(C)[C@@H]12 | Muscarinic acetylcholine receptor M5 (CHRM5, Homo sapiens, UniProt P08912) | ligand displacement | – | radioligand | 10 µM | inhibition | 6.5% |
| CO[C@H]1/C=C/O[C@@]2(C)Oc3c(C)c(O)c4c(O)c(c(/C=N/N5CCN(C6CCCC6)CC5)c(O)c4c3C2=O)NC(=O)/C(C)=C\C=C\[C@H](C)[C@H](O)[C@@H](C)[C@@H](O)[C@@H](C)[C@H](OC(C)=O)[C@@H]1C | dppA (Mycobacterium tuberculosis, UniProt I6X811) | thermal stability | – | – | 100 µM | ΔTm | > 1.5 °C |
| COc1ncccc1-c1cnn2ccc(N3CCN(C(=O)OC(C)C)CC3)nc12 | Peripheral plasma membrane protein CASK (CASK, Homo sapiens, UniProt O14936) | binding | – | competition with immobilised ligand | 1 µM | remaining binding | 93% |
| Nc1ncc(-c2nc(N3CCOCC3)nc(N3CCOCC3)n2)c(C(F)F)n1 | MAP2K5 | binding | – | competition with immobilised ligand | 10 µM | remaining binding | 39% |
| Sc1ncnc2nc[nH]c12 | Replicase polyprotein 1a, main protease (Severe acute respiratory syndrome-related coronavirus, UniProt P0C6U8) | enzyme activity | inhibitor | – | 200 µM | remaining activity | 49% |
